Assay results from different studies.
Protocols differ between the studies behind these lines. pEC50, pIC50: −log10 of the molar value.
Cell line: MCF7
Read-out: cell growth or viability

Structure (SMILES) | technique | concentration | time | quantity | value
NCC(=O)Nc1ccccc1/N=c1\cc(-c2ccc3c(c2)OCO3)oc2c([N+](=O)[O-])cccc12 | CCK-8 | 1 µM |  | inhibition | 11.7%
O=C(Nc1ccc(-c2cn(Cc3ccc(Br)cc3)nn2)cc1)Nc1ccccc1Br | CCK-8 | 50 µM | 48 h | viability | 92.9%
COc1ccc(NC(=O)NCc2cn(Cc3ccccc3C)nn2)cc1 | CCK-8 | 50 µM | 72 h | viability | 98.7%
CC(C)C[C@@H](NC(=O)[C@H](C)NC(=O)CNC(=O)[C@@H](NC=O)C(C)C)C(=O)N[C@@H](C)C(=O)N[C@@H](C(=O)N[C@H](C(=O)N[C@@H](C(=O)N[C@@H](Cc1c[nH]c2ccccc12)C(=O)N[C@H](CC(C)C)C(=O)N[C@@H](Cc1c[nH]c2ccccc12)C(=O)N[C@H](CC(C)C)C(=O)N[C@@H](Cc1c[nH]c2ccccc12)C(=O)N[C@@H](C(=O)N[C@@H](Cc1c[nH]c2ccccc12)C(=O)NCCO)C(C)C)[C@H](C)O)C(C)C)C(C)C | SRB |  | 48 h | GI50 | 0.397 µM
COc1ccc(NC(=O)Nc2cccc(-c3cn(Cc4ccc(Br)cc4)nn3)c2)cc1 | CCK-8 | 50 µM | 48 h | viability | 95.6%
NCC(=O)Nc1ccccc1/N=c1\cc(-c2ccc3c(c2)OCO3)oc2c(N)cccc12 | CCK-8 | 1 µM |  | inhibition | 7.42%
CCCS(=O)(=O)Oc1cc(C=NNC(=O)c2nc3ccccc3s2)ccc1OC | MTT | 100 µM | 48 h | cell death | 26.3%
CCOc1ccc(C(=O)CC(SCc2ccc(Cl)cc2)C(=O)OC)cc1 (stereo not shown) | MTT |  | 48 h | pEC50 | 4.40
COc1ccc(NC(=O)Nc2ccc(-c3cn(Cc4ccc(Br)cc4)nn3)cc2)cc1 | CCK-8 | 50 µM | 72 h | viability | 105%
Cc1nc(NC(=O)N2CCC[C@H]2C(N)=O)sc1-c1ccnc(C(C)(C)C(F)(F)F)c1 | ATP luminescence |  | 5 days | pEC50 | 6.04
CCc1nc(C(N)=O)c(Nc2ccc(N3CCC(N4CCN(C)CC4)CC3)c(OC)c2)nc1NC1CCOCC1 |  |  | 72 h | GI50 | 0.406 µM
O=C(NCc1cn(Cc2cccc(Cl)c2)nn1)Nc1ccc(Cl)cc1 | CCK-8 | 50 µM | 72 h | viability | 87.2%
Cc1n[nH]c2ccc3nc(-c4ccc(C(=O)NCCN(C)C)cc4)c4c(c3c12)CCCC4 |  |  | 72 h | GI50 | 2.4 µM
COc1ccc(NC(=O)NCc2cn(Cc3ccc(Cl)cc3)nn2)cc1 | CCK-8 | 50 µM | 48 h | viability | 90.6%
O=C(Nc1cccc(-c2cn(Cc3ccc(Cl)cc3)nn2)c1)Nc1ccccc1Br | CCK-8 | 50 µM | 72 h | viability | 69.6%
CCNc1nc2ccc(-c3c/c(=N\c4ccccc4NC(=O)CCN)c4ccccc4o3)cc2o1 | CCK-8 | 1 µM |  | inhibition | 3.78%
CC(C)(C)c1cc(NC(=O)Nc2ccc(-c3cn4c(n3)sc3cc(OCCN5CCOCC5)ccc34)cc2)no1 |  |  | 72 h | GI50 | > 10 µM
COc1ccc(NC(=O)NCc2cn(Cc3ccc(Br)cc3)nn2)cc1 | CCK-8 | 50 µM | 72 h | viability | 89.2%
COc1ccc2/c(=N/c3ccccc3NC(=O)N3CCOCC3)cc(-c3ccc4c(c3)OCCO4)oc2c1 | CCK-8 | 1 µM |  | inhibition | 7.65%

Structure (SMILES) | technique | concentration | time | quantity | value
CCS(=O)(=O)Oc1ccc(C=NNC(=O)c2nc3ccccc3s2)cc1OC | MTT | 100 µM | 48 h | cell death | 40.5%
O=C(Nc1cccc(-c2cn(Cc3ccc(Br)cc3)nn2)c1)Nc1ccccc1Br | CCK-8 | 50 µM | 72 h | viability | 76.8%
COc1ccc(NC(=O)NCc2cn(Cc3ccc(C)cc3)nn2)cc1 | CCK-8 | 50 µM | 48 h | viability | 97.7%
O=C(Nc1ccc(Cl)cc1)Nc1ccc(-c2cn(Cc3cccc(Cl)c3)nn2)cc1 | CCK-8 | 50 µM | 48 h | viability | 91.8%
C[C@H](N)C(=O)Nc1ccccc1/N=c1\cc(-c2ccc3c(c2)OCO3)oc2ccccc12 | CCK-8 | 1 µM |  | inhibition | 8.48%
CN(C)CCNC(=O)c1ccc(-c2nc3ccc4[nH]ncc4c3c3c2CCCC3)cc1 |  |  | 72 h | GI50 | 3.34 µM
NCCC(=O)Nc1ccccc1/N=c1\cc(-c2ccc3nc(N)oc3c2)oc2cc(O)ccc12 | CCK-8 | 1 µM |  | inhibition | 9.96%
COc1ccc(NC(=O)Nc2cccc(-c3cn(Cc4ccc(Cl)cc4)nn3)c2)cc1 | CCK-8 | 50 µM | 48 h | viability | 100%
O=C(NCc1cn(Cc2ccc(Cl)cc2)nn1)Nc1ccccc1Br | CCK-8 | 50 µM | 48 h | viability | 84.4%
COc1cc(C=NNC(=O)c2nc3ccccc3s2)ccc1OS(C)(=O)=O | MTT | 100 µM | 48 h | cell death | 49.1%
O=C(NCc1cn(Cc2ccc(Br)cc2)nn1)Nc1ccccc1Br | CCK-8 | 50 µM | 72 h | viability | 80.2%
Cc1n[nH]c2ccc3nc(-c4ccc(C(=O)NCCN(C)C)cc4F)c4c(c3c12)CCCCC4 |  |  | 72 h | GI50 | 5.72 µM
NCC(=O)Nc1ccccc1/N=c1\cc(-c2ccc3c(c2)OCO3)oc2ccccc12 | CCK-8 | 1 µM |  | inhibition | 10.9%
COc1ccc(NC(=O)Nc2cccc(-c3cn(Cc4cccc(Cl)c4)nn3)c2)cc1 | CCK-8 | 50 µM | 72 h | viability | 101%
NCCC(=O)Nc1ccccc1/N=c1\cc(-c2ccc3oc(N)nc3c2)oc2ccccc12 | CCK-8 | 1 µM |  | inhibition | 6%
COc1ccc(C=NNC(=O)c2nc3ccccc3s2)cc1OS(C)(=O)=O | MTT | 100 µM | 48 h | cell death | 32.3%
O=C(Nc1ccc(-c2cn(Cc3ccc(Cl)cc3)nn2)cc1)Nc1ccccc1Br | CCK-8 | 50 µM | 72 h | viability | 104%
COc1cccc2c1C(=O)c1c(O)c3c(c(O)c1C2=O)C[C@@](O)(C(=O)CO)C[C@@H]3O[C@H]1C[C@H](N)[C@H](O)[C@H](C)O1 | MTT |  | 48 h | pIC50 | 5.29
